In ChEMBL document CHEMBL2321729, “Identification of acidic heterocycle-substituted 1H-pyrazolo[3,4-b]pyridines as soluble guanylate cyclase stimulators” (Bioorg Med Chem Lett, 2013):
Values after ≈ are worked out from the molar mass of the structure shown.

How the values were obtained:
[1] = Oral bioavailability in Wistar rat at 0.3 mg/kg; assay type: ADME, organism-based; settings: in vivo
Method in brief: (§1)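 Wistar rats given 0.3 mg/kg as an intravenous bolus and by oral gavage, formulated in EtOH/PEG400/H₂O; mean values. AUC_norm was calculated from the concentration–time curve after the intravenous dose. Clearance was taken as total plasma (or total blood) clearance. Mean residence time, half-life and oral bioavailability were also derived.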

[2] = Half life in Wistar rat at 0.3 mg/kg, iv and 0.3 mg/kg, po; assay type: ADME, organism-based; settings: in vivo; method in brief: as §1
[3] = Total blood clearance in Wistar rat at 0.3 mg/kg, iv and 0.3 mg/kg, po; assay type: ADME, organism-based; settings: whole blood
Method in brief: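 Wistar rats received 0.3 mg/kg by intravenous bolus and by oral gavage, vehicle EtOH/PEG400/H₂O. Total blood clearance was reported as the mean value from these administrations.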

[4] = tested on: Rattus norvegicus; assay: Dose normalized AUC in Wistar rat at 0.3 mg/kg, iv; assay type: ADME, organism-based; parameters: dose 0.3 mg/kg, route intravenous; settings: in vivo; method in brief: as §1
[5] = tested on: Hepatocyte; assay: Stability of the compound in rat liver hepatocytes; assay type: ADME, cell-based
Method in brief: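 Bioavailability (Fmax) predicted from incubation with rat liver hepatocytes.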

[6] = Stimulation of soluble guanylate cyclase activity in pre-contracted rabbit aortic rings assessed as inhibition of vasoconstriction; settings: Oryctolagus cuniculus
Method in brief: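 Relaxation of rabbit aortic rings that were pre-contracted before exposure. IC50 given as the mean of three experiments.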

[7] = Total plasma clearance in Wistar rat at 0.3 mg/kg, iv and 0.3 mg/kg, po; assay type: ADME, organism-based; method in brief: as §1
[8] = Pseudo-thermodynamic solubility of the compound at pH 6.5; assay type: physicochemical; settings: buffer, read-out: Therm_solubility
Method in brief: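 Pseudo-thermodynamic solubility measured at pH 6.5.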

[9] = tested on: Liver microsomes; assay: Stability of the compound in rat liver microsomes; assay type: ADME, Microsome
Method in brief: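 Bioavailability (Fmax) predicted from incubation with rat liver microsomes.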

[10] = tested on: Rattus norvegicus; assay: Antihypertensive activity in po dosed spontaneously hypertensive rat assessed as reduction of blood pressure measured up to 24 hrs; assay type: functional, organism-based
Method in brief: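 Oral gavage at 0 h in spontaneously hypertensive rats; controls given vehicle. Blood pressure expressed as a percentage of initial values (131–142 mmHg). Mean of 6–12 animals.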

[11] = Mean residence time in Wistar rat at 0.3 mg/kg, iv and 0.3 mg/kg, po; assay type: ADME, organism-based; settings: in vivo; method in brief: as §1

bioavailability [1] [%]	half-life [2] [h]	AUC/dose [4] [kg·h/L]	Stability [5] [%]	IC50 [6] [nM]	clearance [7] [mL/min/kg]	solubility thermodynamic [8] [µg/mL]	Stability [9] [%]	MRT [11] [h]	Compound	clearance [3] [mL/min/kg]	Activity [10]
–	–	–	91	610	–	–	–	–	O=c1[nH]c(-c2nn(Cc3ccccc3F)c3ncccc23)nn1CC(F)(F)F	–	–
–	–	–	69	730	–	–	–	–	CCn1nc(-c2nn(Cc3ccccc3F)c3ncccc23)[nH]c1=O	–	–
94	2.4	3.63	100	8600	4.67	150 (≈ 508 µM)	–	–	Fc1ccccc1Cn1nc(-c2nnn[nH]2)c2cccnc21	–	–
–	–	–	59	3100	–	16 (≈ 51.6 µM)	–	–	O=c1[nH]nc(-c2nn(Cc3ccccc3F)c3ncccc23)[nH]1	–	–
–	–	–	74	870	–	4 (≈ 12.3 µM)	–	–	Cn1nc(-c2nn(Cc3ccccc3F)c3ncccc23)[nH]c1=O	–	–
–	–	–	–	610	–	10 (≈ 32.1 µM)	59	–	O=c1[nH]nc(-c2nn(Cc3ccccc3F)c3ncccc23)o1	–	–
–	–	–	90	520	–	11 (≈ 33.6 µM)	–	–	O=c1[nH]c(-c2nn(Cc3ccccc3F)c3ncccc23)ns1	–	–
–	–	–	69	1100	–	280 (≈ 855 µM)	–	–	Fc1ccccc1Cn1nc(-c2noc(=S)[nH]2)c2cccnc21	–	–
75	1.4	2.79	98	1260	–	320 (≈ 1030 µM)	–	1.9	O=c1[nH]c(-c2nn(Cc3ccccc3F)c3ncccc23)no1	11.7	Dose-dependent effect

Compound	bioavailability [1] [%]	half-life [2] [h]	AUC/dose [4] [kg·h/L]	Stability [5] [%]	IC50 [6] [nM]	clearance [7] [mL/min/kg]	solubility thermodynamic [8] [µg/mL]	Stability [9] [%]	MRT [11] [h]	clearance [3] [mL/min/kg]	Activity [10]
Nc1nc(-c2nn(Cc3ccccc3F)c3ncccc23)nc(N)c1N1CCOCC1	25	1.2	0.32	76	100	–	–	–	–	75	–
